An excerpt weighted towards active compounds, which were near 4.1% of everything screened.
KCC2 mod: modulators of human KCC2 chloride dependent transport. KCC2 cells, thallium flux FluoZin-2 fluorescence. B-score of Tl+ flux slope (higher = more flux/activation; lower = inhibition) at 10 µM. actives 2.2% (n = 190,000). AID 1456;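 active means thallium flux slope and its plate-corrected score both differing from the plate sample mean at a set confidence after two filtering rounds, in either direction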;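 further: slope of fluorescence scaled to starting intensity during 10 to 20 s after thallium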
KCNQ1 pot: potentiators or activators of human KCNQ1 potassium channel | CHO-K1 KCNQ1, thallium flux FluxOR fluorescence; stronger effect = higher value | B-score at 10 µM | actives 0.35% (n = 310,000) | AID 2648;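 active means fluorescence ratio B-score, a plate-corrected score, at least three library SD, with initial intensity B-score within 5 SD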
Target sequence (P51787 whole entry, looked up): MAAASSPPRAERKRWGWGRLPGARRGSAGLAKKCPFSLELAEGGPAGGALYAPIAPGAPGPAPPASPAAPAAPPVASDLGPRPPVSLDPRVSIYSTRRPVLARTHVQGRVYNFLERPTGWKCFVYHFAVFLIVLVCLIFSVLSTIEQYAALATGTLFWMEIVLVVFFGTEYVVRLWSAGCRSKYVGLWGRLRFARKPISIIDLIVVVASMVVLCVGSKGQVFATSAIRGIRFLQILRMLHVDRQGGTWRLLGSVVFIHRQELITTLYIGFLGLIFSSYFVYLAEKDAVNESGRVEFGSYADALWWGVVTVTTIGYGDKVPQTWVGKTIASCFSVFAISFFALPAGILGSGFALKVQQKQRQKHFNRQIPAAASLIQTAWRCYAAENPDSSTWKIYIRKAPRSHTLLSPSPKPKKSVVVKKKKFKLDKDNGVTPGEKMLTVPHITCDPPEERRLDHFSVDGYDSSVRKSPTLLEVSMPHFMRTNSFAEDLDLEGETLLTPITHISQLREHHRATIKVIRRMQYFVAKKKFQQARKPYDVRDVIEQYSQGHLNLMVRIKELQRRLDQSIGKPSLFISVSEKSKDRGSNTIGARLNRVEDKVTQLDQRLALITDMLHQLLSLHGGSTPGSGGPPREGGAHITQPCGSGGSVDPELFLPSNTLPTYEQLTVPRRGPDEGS
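System: Stable KCNQ1 CHO-K1 line | Incubation: 90 min dye loading and 20 min compound exposure, both at room temperature | Measure: Ratio B score | Medium: Assay buffer for compound exposure, DMSO matched across wells | Compound dosing: Single-concentration screen | Probe or stimulus: K+/Tl+ depolarizing stimulus | Measured by: Kinetic FluxOR fluorescence, 10 s baseline plus 110 s post-stimulus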
KCNK3 block: human KCNK3 channel inhibition, primary screen; O14649; CHO-KCNK3 thallium flux, FluxOR fluorescence; stronger effect = lower value; B-score at 10 µM; actives 0.84% (n = 340,000); AID 602410;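 active means B-score under library mean minus 4 SD, starting fluorescence ratio at most library mean plus 5 SD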;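 further: more negative B-score means stronger inhibition of thallium flux through KCNK3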
hERG protect: compounds protecting human hERG from proarrhythmic drug block; Q12809; CHO-hERG, FluxOR thallium flux, dofetilide IC70 present; activation (rescue from dofetilide block), less the hit threshold, % at 10 µM; actives 0.51% (n = 310,000); AID 1511;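 active means activation above the mean of controls blocked by dofetilide plus 5 SD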;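 further: thallium influx through hERG after potassium depolarization seen as dye fluorescence rise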
KCNK9 block: blocks the human KCNK9 two-pore domain potassium channel; HEK293 KCNK9, FluxOR thallium flux fluorescence; stronger effect = lower value; actives 1.2% (n = 310,000); B-score at 10 µM; Q9NPC2;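 active means ratio B-score over 3 SD below the library mean, with starting fluorescence within 5 SD of its mean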;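 further: negative B-score means less thallium flux so channel inhibition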
KCNQ1 block: inhibitors of human KCNQ1 potassium channel | P51787 | CHO-K1 KCNQ1, FluxOR thallium flux fluorescence; stronger effect = higher value | B-score at 10 µM | actives 1.3% (n = 310,000);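 active means compounds whose thallium flux B-score, printed positive for inhibition, exceeds three library SD while starting fluorescence stays within three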;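 further: channel opened by potassium depolarization with thallium stimulus after 20 min compound exposure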
KCNK9 inh conf: human KCNK9 inhibitor confirmation | shares compounds with KCNK9 block | HEK293 KCNK9 cells, FluxOR thallium flux fluorescence | inhibition, % at 10 µM | actives 43% (n = 4,900) | AID 492992;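 active means thallium signal inhibited by more than 5 SD of the compound-free buffer control wells, on both duplicate plates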;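 further: 0% = assay buffer control wells without compound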
Kir21 sel: selectivity of KCNK9 modulators against mouse Kir2.1; shares compounds with KCNK9 block; Kir2.1 cells, FluxOR thallium flux fluorescence; inhibition, % at 10 µM; actives 4% (n = 4,900); AID 492993;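 active means thallium signal drop more than 5 SD beyond the mean of the no-compound control wells, seen in both duplicate plates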;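 further: signal is fluorescence rise after thallium addition divided by baseline fluorescence; plate controls were assay buffer only for no effect and full block by chlorpromazine control for full effect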
KCNK9 uninduced: second check of KCNK9 modulator effects in non-induced HEK293 cells; shares compounds with KCNK9 block; FluxOR thallium flux; inhibition, % at 10 µM; actives 40% (n = 4,900); AID 492997;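 active means thallium signal drop beyond 5 SD of the untreated control mean, on both duplicate plates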;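 further: plate controls were buffer only IC0 wells for no effect and SID17386958 at its maximal inhibitory level for full effect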
* = called active by the depositor.

How did CC(C)[C@H](NS(=O)(=O)c1ccccc1)C(=O)OCC(=O)NC(=O)NC1CCCCC1 do in these assays?
KCNK3 block: inactive

What do the screens show for `COc1cccc(C(=O)N2CCCC(Nc3ccc(C)c(C)c3)C2)c1` (stereo not drawn)?
KCNQ1 pot: inactive; KCNK3 block: inactive; hERG protect: -7; KCNK9 block: inactive; KCNQ1 block: inactive; KCNK9 inh conf: inactive; Kir21 sel: inactive; KCNK9 uninduced: inactive

How did Cc1ccc(C(=O)NCCSc2ccc(Cl)cc2)cc1[N+](=O)[O-] do in these assays?
KCC2 mod: -1.3; KCNQ1 pot: inactive; KCNK3 block: inactive; hERG protect: -23; KCNK9 block: inactive; KCNQ1 block: inactive; KCNK9 inh conf: inactive; Kir21 sel: inactive; KCNK9 uninduced: inactive

Results for COc1ccc(/C(C)=N/NC(=O)c2nnn(-c3nonc3N)c2-c2cccs2)cc1OC ?
KCNQ1 pot: inactive; KCNK3 block: inactive; hERG protect: 0; KCNK9 block: inactive; KCNQ1 block: inactive

How did COc1ccc(C(=O)C2CCCN(C(=O)c3cc(C(C)C)no3)C2)cc1F (stereo not drawn) do in these assays?
KCNQ1 pot: inactive; KCNK3 block: inactive; hERG protect: -5; KCNK9 block: inactive; KCNQ1 block: inactive; KCNK9 inh conf: inactive; Kir21 sel: inactive; KCNK9 uninduced: inactive

Results for O=C(C1CCCN(Cc2ccccc2[N+](=O)[O-])C1)N1CCCCC1 (stereo not drawn) ?
KCNQ1 pot: inactive; KCNK3 block: inactive; hERG protect: -4; KCNK9 block: inactive; KCNQ1 block: inactive

How did O=C(Nn1c(SCc2cccc([N+](=O)[O-])c2)nc2ccccc2c1=O)c1ccccc1 do in these assays?
KCC2 mod: -1; KCNQ1 pot: inactive; KCNK3 block: inactive; hERG protect: -16; KCNK9 block: -13*; KCNQ1 block: inactive; KCNK9 inh conf: 67%*; Kir21 sel: inactive; KCNK9 uninduced: 43%*

What do the screens show for `CCCc1cc(=O)oc2c(C)c(OCC(=O)Nc3cccnc3)ccc12`?
KCNQ1 pot: inactive; KCNK3 block: inactive; hERG protect: -9; KCNK9 block: inactive; KCNQ1 block: inactive

What do the screens show for `CCc1noc(C)c1C(=O)OCC(=O)Nc1nc(-c2ccc(F)c(F)c2)cs1`?
KCNK3 block: inactive

How did CCOC(=O)c1nn(-c2cccc(Cl)c2)c2nc(Nc3ccccc3)cc(=O)n12 do in these assays?
KCC2 mod: 0.56; KCNQ1 pot: inactive; KCNK3 block: inactive; hERG protect: -6; KCNK9 block: inactive; KCNQ1 block: inactive

How did N#Cc1ccc(-c2cccnc2)nc1SCc1ccc(Cl)cc1Cl do in these assays?
KCC2 mod: 0.52; KCNQ1 pot: inactive; KCNK3 block: inactive; hERG protect: -4; KCNK9 block: -13*; KCNQ1 block: inactive; KCNK9 inh conf: 46%*; Kir21 sel: inactive; KCNK9 uninduced: 38%*

What do the screens show for `Cc1ccc(Cl)c(N/C=C/C(=O)c2ccccc2)c1`?
KCNQ1 pot: inactive; KCNK3 block: inactive; hERG protect: -1; KCNK9 block: -15*; KCNQ1 block: inactive; KCNK9 inh conf: 70%*; Kir21 sel: inactive; KCNK9 uninduced: 38%*

Results for Cc1ccc(NC(=O)c2ccco2)c(NC(=O)c2ccc(Cl)cc2)c1 ?
KCNQ1 pot: inactive; KCNK3 block: inactive; hERG protect: -6; KCNK9 block: inactive; KCNQ1 block: inactive

What do the screens show for `CN(C)CCOC1c2ccccc2CCc2ccc3ccccc3c21` (stereo not drawn)?
KCNQ1 pot: inactive; KCNK3 block: inactive; hERG protect: -10; KCNK9 block: inactive; KCNQ1 block: inactive

How did COc1ccccc1CC(=O)c1ccc(OCc2ccccc2)cc1 do in these assays?
KCNQ1 pot: inactive; KCNK3 block: inactive; hERG protect: -15; KCNK9 block: inactive; KCNQ1 block: inactive; KCNK9 inh conf: inactive; Kir21 sel: inactive; KCNK9 uninduced: inactive

How did Cc1ccc(S(=O)(=O)NCCC(=O)NCC(=O)Nc2c(C)cccc2C)cc1C do in these assays?
KCNQ1 pot: inactive; KCNK3 block: inactive; hERG protect: -9; KCNK9 block: inactive; KCNQ1 block: inactive

Results for C[C@H](CO)N1C[C@H](C)[C@@H](CN(C)Cc2ccc(C(=O)O)cc2)Oc2c(NS(=O)(=O)c3ccc(F)cc3)cccc2C1=O ?
KCNK3 block: inactive

Results for CC(C)c1ccc2[nH]c3c(c2c1)CCC/C3=N\NC(=O)c1ccncc1 ?
KCC2 mod: 3.1; KCNQ1 pot: inactive; KCNK3 block: inactive; hERG protect: -10; KCNK9 block: inactive; KCNQ1 block: inactive

How did O=C(C[n+]1ccccc1)N/N=C/c1cc(Br)ccc1O do in these assays?
KCNQ1 pot: inactive; KCNK3 block: inactive; hERG protect: -9; KCNK9 block: inactive; KCNQ1 block: inactive

What do the screens show for `CC1Cc2ccccc2N1C(=O)CNc1cccc(S(=O)(=O)N2CCCC2)c1` (stereo not drawn)?
KCC2 mod: -1; KCNQ1 pot: inactive; KCNK3 block: inactive; hERG protect: -13; KCNK9 block: inactive; KCNQ1 block: inactive; KCNK9 inh conf: inactive; Kir21 sel: inactive; KCNK9 uninduced: inactive

Results for CCCN1CCN(CC(=O)Nc2nnc(CC)s2)CC1 ?
KCNQ1 pot: inactive; KCNK3 block: inactive; hERG protect: -8; KCNK9 block: inactive; KCNQ1 block: inactive
